The record followed here is ChEMBL document CHEMBL1150426, “New C5-alkylated indolobenzazepinones acting as inhibitors of tubulin polymerization: cytotoxic and antitumor activities” (J Med Chem, 2008).

Experiment [1] relates to KB. The experiment can be described thus: Cytotoxicity against human KB cells after 72 hrs. It counts as functional, cell-based. The method, boiled down:
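KB cells in EMEM (4.5 g/L glucose, 10% FCS, 1% glutamine) seeded 5 × 10³/well, dosed after 24 h with compound in DMSO (<0.1%). 72 h exposure, then resazurin 2 h; fluorescence ex 560/em 590 nm. IC50 = 50% fluorescence decrease versus untreated; triplicate.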

The nature of experiment [2]: Inhibition of sheep brain tubulin polymerization. Also noted: species or system Ovis aries. The method, boiled down: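 Sheep brain tubulin (about 2–3 mg/mL), purified by two assembly–disassembly cycles, in 0.1 M MES, 0.5 mM MgCl₂, 1 mM EGTA, 1 mM GTP, pH 6.6. Assembly followed by turbidity at 350 nm, 37 °C.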
A short description of experiment [3]: Antitumor activity against human U87 tumor transplanted in chick chorio-allantoic membrane assessed as reduction of tumor volume at 100 uM after 4 days. Also noted: scale not given: the % may be the effect or the level left. It counts as functional, U-87MG ATCC. The method in brief: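 On embryonic day 10, 5 × 10⁶ U87 glioma cells were placed on the chick CAM. On day 2 of tumor growth, size-matched tumors were split into groups. From day 3 to day 6, 20 µL of compound at 100 µM was applied locally once daily, and controls got solvent. Volume was calculated as V = 4/3πr³ with r = 1/2√(length × width), using six tumors per group.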

The test system of experiment [4] is A549. The experiment can be described thus: Antiproliferative activity against human A549 cells after 72 hrs. The class given is functional, cell-based. The settings on record: A549, 72 h. The method, boiled down:
(§1)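 Cells were seeded at 5 × 10³ per well and cultured for 24 h. Test compound in DMSO (under 0.1%) was then added for 72 h. Resazurin was added for 2 h, and fluorescence was read at ex 560 nm / em 590 nm. IC50 was taken as the concentration giving a 50% fall in fluorescence versus untreated cells. Runs were done in triplicate.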

Experiment [5] has as its system MDA-MB-231. Description: Antiproliferative activity against human MDA-MB-231 cells after 72 hrs. The settings on record: MDA-MB-231, 72 h. The class given is functional, cell-based. The method in brief:
as §1

In experiment [6] the test system is B16-F10. The experiment can be described thus: Antiproliferative activity against mouse B16F10 cells after 72 hrs. The class given is functional, cell-based. The note with it: B16-F10, 72 h. The method in brief:
as §1

Experiment [7] concerns HCT-116. Description: Antiproliferative activity against human HCT116 cells after 72 hrs. It counts as functional, cell-based. The note with it: HCT-116, 72 h. The method, boiled down:
as §1

Experiment [8] has as its system MDA-MB-435. Description: Antiproliferative activity against human MDA-MB-435 cells after 72 hrs. It counts as functional, cell-based. The note with it: MDA-MB-435, 72 h. The method in brief: as §1
A short description of experiment [9]: Antitumor activity against human U87 tumor transplanted in chick chorio-allantoic membrane assessed as reduction of tumor volume at 10 uM after 4 days. It counts as functional, U-87MG ATCC. Also noted: scale not given: the % may be the effect or the level left. The method, boiled down:
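U87 glioma cells (5 × 10⁶ in 20 µL medium) grafted on chick CAM on embryonic day 10; size-matched tumors grouped on day 2. 20 µL drug at 10 µM applied locally once daily, days 3–6 of tumor growth; controls got solvent. Volume V = 4/3πr³ from length and width, six tumors per group.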

Broadly, the IC50 is the concentration that inhibits the measured activity by half. Compound `CC1NC(=S)c2[nH]c3ccccc3c2-c2ccccc21` (racemic) showed a 50% inhibitory concentration (IC50) in [1] of 360 nM.
Consider `CCCCC1NC(=O)c2[nH]c3ccccc3c2-c2ccccc21` (racemic), for which the IC50 in experiment [2] came out at 1000 nM; in [1], 35 nM.
For the compound `CC1c2ccccc2-c2c(n(C)c3ccccc23)C(=O)N1C` (stereo not given), it took 28000 nM to reach half-maximal inhibition in experiment [1] (IC50).
Turning to `CCCC1NC(=O)c2[nH]c3ccccc3c2-c2ccccc21` (racemic), the IC50 was 2000 nM in experiment [2] and 32 nM in [1].
In the case of `CC1NCc2[nH]c3ccccc3c2-c2ccccc21` (racemic), it took 12000 nM to reach half-maximal inhibition in experiment [1] (IC50).
As to `COc1cc2c(c(OC)c1OC)-c1ccc(O)cc1[C@@H](NC(C)=O)CC2` [N-ACETYLCOLCHINOL], the concentration for half-maximal inhibition (IC50) stood at 3000 nM in experiment [2]; 75 nM in [1]; 250 nM in experiment [4]; 700 nM in [5]; 72 nM in experiment [6]; 100 nM in experiment [7]. The midpoint of inhibition in experiment [8], the IC50, lay at 140 nM. In addition, in experiment [3], the Activity is on record as 42%.
On to `COc1ccc2[nH]c3c(c2c1)-c1ccccc1[C@H](C)NC3=O`, for which the results for the IC50 in [2] and in experiment [1] were 51000 nM and 3500 nM, respectively.
For `CC[C@H]1NC(=O)c2[nH]c3ccccc3c2-c2ccccc21`, the IC50 in experiment [2] came to 1800 nM; in experiment [1] it was 35 nM.
Turning to `CC1NC(=O)c2c(c3ccccc3n2C)-c2ccccc21` (racemic), the half-inhibitory concentration (IC50) in experiment [1] was found to be 7000 nM.
Regarding `COc1cc2c(c(OC)c1OC)-c1ccc(OC)c(=O)cc1[C@@H](NC(C)=O)CC2` [COLCHICINE], the IC50 in [1] came to 20 nM; in experiment [5] it was 70 nM; in experiment [6] it was 29 nM; in [7] it was 40 nM; in experiment [8], 40 nM. In [9], the Activity was 50%.
In turn, `O=C1NCc2ccccc2-c2c1[nH]c1ccccc21` returned an IC50 in experiment [1] of 550 nM.
As for `CC(C)C1NC(=O)c2[nH]c3ccccc3c2-c2ccccc21` (racemic), the half-maximal inhibitory concentration (IC50) in [2] is 1700 nM; in experiment [1], 280 nM.
On to `CC1NC(=O)c2[nH]c3ccccc3c2-c2ccccc21` (racemic), for which the 50% inhibitory concentration (IC50) in [1] was 280 nM.
For `C[C@@H]1NC(=O)c2[nH]c3ccccc3c2-c2ccccc21`, the IC50 came to 1900 nM in experiment [2] and 80 nM in experiment [1].
The corresponding values for `CCC1NC(=O)c2[nH]c3ccc(F)cc3c2-c2ccccc21` (racemic) are 3600 nM and 500 nM.
In experiment [1], `C[C@H]1NC(=O)c2[nH]c3ccccc3c2-c2ccccc21` displayed an IC50 of 340 nM.
